Test results from ChEMBL document CHEMBL4689842, “EUbOPEN Chemogenomics Library wave 1” (2021).

Test system: U2OS
Test: Multiplex assay against U2OS
Type: toxicity, cell-based
Details: human
Procedure, shortened: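 Live cells carried four stains from seeding: Hoechst33342, BioTracker Green Microtubule Cytoskeleton Dye, MitoTracker Red and Annexin V Alexa Fluor 680. They were imaged on a CQ1 microscope at 37°C and 5% CO2 after compound addition. Using CellPathfinder machine-learning gating, cells were split into Hoechst high-intensity objects or normal cells, normal cells into healthy, pyknosed or fragmented nuclei, and pyknosed cells into mitotic or apoptotic; tubulin, mitochondrial-mass and membrane-permeability phenotypes are per cents of healthy-nucleus cells.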

[1] = 12 h, 1 µM, compound concentration 1 uM, replicate 1
[2] = 12 h, 1 µM, compound concentration 1 uM, replicate 2
[3] = 12 h, 10 µM, compound concentration 10 uM, replicate 1
[4] = 12 h, 10 µM, compound concentration 10 uM, replicate 2
[5] = 24 h, 1 µM, compound concentration 1 uM, replicate 1
[6] = 24 h, 1 µM, compound concentration 1 uM, replicate 2
[7] = 24 h, 10 µM, compound concentration 10 uM, replicate 1
[8] = 24 h, 10 µM, compound concentration 10 uM, replicate 2

C=CCn1c(=O)c2cnc(Nc3ccc(N4CCN(C)CC4)cc3)nc2n1-c1cccc(C(C)(C)O)n1 [ADAVOSERTIB]
Population Apoptotic (%) [1]: 43% | Population Fragmented Nuclei (%) [1]: 11% | Population Healthy Nuclei (%) [1]: 60% | Population Hoechst High Intensity Objects (%) [1]: 3% | Population Membrane Permeable-Phenotype (%) [1]: 23% | Population Mitochondria Different-Phenotype (%) [1]: 15% | Population Mitotic Cells (%) [1]: 56% | Population Normal (%) [1]: 96% | Population Pyknosed Nuclei (%) [1]: 27% | Population Tubulin-Different-Phenotype (%) [1]: 21% | Total Cell Count [1]: 153 | Population Apoptotic (%) [2]: 12% | Population Fragmented Nuclei (%) [2]: 16% | Population Healthy Nuclei (%) [2]: 62% | Population Hoechst High Intensity Objects (%) [2]: 5% | Population Membrane Permeable-Phenotype (%) [2]: 13% | Population Mitochondria Different-Phenotype (%) [2]: 5% | Population Mitotic Cells (%) [2]: 87% | Population Normal (%) [2]: 94% | Population Pyknosed Nuclei (%) [2]: 21% | Population Tubulin-Different-Phenotype (%) [2]: 23% | Total Cell Count [2]: 165 | Population Apoptotic (%) [3]: 40% | Population Fragmented Nuclei (%) [3]: 25% | Population Healthy Nuclei (%) [3]: 13% | Population Hoechst High Intensity Objects (%) [3]: 8% | Population Membrane Permeable-Phenotype (%) [3]: 42% | Population Mitochondria Different-Phenotype (%) [3]: 47% | Population Mitotic Cells (%) [3]: 59% | Population Normal (%) [3]: 91% | Population Pyknosed Nuclei (%) [3]: 60% | Population Tubulin-Different-Phenotype (%) [3]: 80% | Total Cell Count [3]: 167 | Population Apoptotic (%) [4]: 44% | Population Fragmented Nuclei (%) [4]: 22% | Population Healthy Nuclei (%) [4]: 14% | Population Hoechst High Intensity Objects (%) [4]: 28% | Population Membrane Permeable-Phenotype (%) [4]: 37% | Population Mitochondria Different-Phenotype (%) [4]: 62% | Population Mitotic Cells (%) [4]: 55% | Population Normal (%) [4]: 71% | Population Pyknosed Nuclei (%) [4]: 62% | Population Tubulin-Different-Phenotype (%) [4]: 75% | Total Cell Count [4]: 76 | Population Apoptotic (%) [5]: 62% | Population Fragmented Nuclei (%) [5]: 20% | Population Healthy Nuclei (%) [5]: 41% | Population Hoechst High Intensity Objects (%) [5]: 8% | Population Membrane Permeable-Phenotype (%) [5]: 30% | Population Mitochondria Different-Phenotype (%) [5]: 25% | Population Mitotic Cells (%) [5]: 37% | Population Normal (%) [5]: 91% | Population Pyknosed Nuclei (%) [5]: 38% | Population Tubulin-Different-Phenotype (%) [5]: 38% | Total Cell Count [5]: 155 | Population Apoptotic (%) [6]: 50% | Population Fragmented Nuclei (%) [6]: 22% | Population Healthy Nuclei (%) [6]: 51% | Population Hoechst High Intensity Objects (%) [6]: 9% | Population Membrane Permeable-Phenotype (%) [6]: 21% | Population Mitochondria Different-Phenotype (%) [6]: 26% | Population Mitotic Cells (%) [6]: 50% | Population Normal (%) [6]: 90% | Population Pyknosed Nuclei (%) [6]: 26% | Population Tubulin-Different-Phenotype (%) [6]: 31% | Total Cell Count [6]: 149 | Population Apoptotic (%) [7]: 64% | Population Fragmented Nuclei (%) [7]: 36% | Population Healthy Nuclei (%) [7]: 11% | Population Hoechst High Intensity Objects (%) [7]: 13% | Population Membrane Permeable-Phenotype (%) [7]: 76% | Population Mitochondria Different-Phenotype (%) [7]: 82% | Population Mitotic Cells (%) [7]: 35% | Population Normal (%) [7]: 86% | Population Pyknosed Nuclei (%) [7]: 51% | Population Tubulin-Different-Phenotype (%) [7]: 88% | Total Cell Count [7]: 165 | Population Apoptotic (%) [8]: 68% | Population Fragmented Nuclei (%) [8]: 42% | Population Healthy Nuclei (%) [8]: 15% | Population Hoechst High Intensity Objects (%) [8]: 22% | Population Membrane Permeable-Phenotype (%) [8]: 75% | Population Mitochondria Different-Phenotype (%) [8]: 62% | Population Mitotic Cells (%) [8]: 31% | Population Normal (%) [8]: 77% | Population Pyknosed Nuclei (%) [8]: 42% | Population Tubulin-Different-Phenotype (%) [8]: 75% | Total Cell Count [8]: 67
